Measurements as given in ChEMBL document CHEMBL4257579, “Analogs of penfluridol as chemotherapeutic agents with reduced central nervous system activity” (Bioorg Med Chem Lett, 2018).

What was measured:
[1] = target: T1, 5-hydroxytryptamine receptor 2C (Homo sapiens, UniProt P28335); assay: Displacement of [3H]Mesulergine from human 5-HT2C receptor expressed in HEK293FlpIN cells by radioligand binding assay; assay type: cell-based
T1 sequence (P28335 whole entry): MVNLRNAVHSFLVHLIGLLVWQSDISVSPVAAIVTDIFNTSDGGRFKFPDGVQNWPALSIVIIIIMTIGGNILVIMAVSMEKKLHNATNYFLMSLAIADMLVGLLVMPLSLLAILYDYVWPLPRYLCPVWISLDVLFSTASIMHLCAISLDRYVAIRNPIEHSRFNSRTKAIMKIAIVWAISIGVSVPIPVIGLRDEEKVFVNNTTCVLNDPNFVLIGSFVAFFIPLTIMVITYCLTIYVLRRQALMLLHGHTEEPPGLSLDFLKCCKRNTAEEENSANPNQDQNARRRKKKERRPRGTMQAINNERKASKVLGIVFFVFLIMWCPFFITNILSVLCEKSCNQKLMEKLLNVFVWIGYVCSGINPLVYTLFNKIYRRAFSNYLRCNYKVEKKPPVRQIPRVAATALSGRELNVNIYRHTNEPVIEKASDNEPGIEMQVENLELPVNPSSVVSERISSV

MDA-MB-231 = assay: Cytotoxicity against human MDA-MB-231 cells assessed as reduction in cell viability after 24 hrs by MTT assay; assay type: functional, cell-based; conditions: MDA-MB-231, 24 h
How it was run: (§1)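 Cells exposed to compounds; viability read at 24, 48 and 72 h. Every experiment run in triplicate.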

[2] = tested on: Lewis lung carcinoma cell line; assay: Cytotoxicity against mouse LLC cells harboring […] assessed as reduction in cell viability after 72 hrs by MTT assay; assay type: functional, cell-based; how it was run: as §1
NIH3T3 [3] = assay: Cytotoxicity against mouse NIH/3T3 cells assessed as reduction in cell viability after 24 hrs by MTT assay; assay type: cell-based; conditions: NIH3T3, 24 h; how it was run: as §1
NIH3T3 [4] = assay: Cytotoxicity against mouse NIH/3T3 cells assessed as reduction in cell viability after 72 hrs by MTT assay; assay type: cell-based; conditions: NIH3T3, 72 h; how it was run: as §1
[5] = target: T2, 5-hydroxytryptamine receptor 1A (Homo sapiens, UniProt P08908); assay: Displacement of [3H]-Way100635 from human 5HT1A receptor expressed in stable CHO cell membranes by radioligand binding assay
T2 sequence (P08908 whole entry): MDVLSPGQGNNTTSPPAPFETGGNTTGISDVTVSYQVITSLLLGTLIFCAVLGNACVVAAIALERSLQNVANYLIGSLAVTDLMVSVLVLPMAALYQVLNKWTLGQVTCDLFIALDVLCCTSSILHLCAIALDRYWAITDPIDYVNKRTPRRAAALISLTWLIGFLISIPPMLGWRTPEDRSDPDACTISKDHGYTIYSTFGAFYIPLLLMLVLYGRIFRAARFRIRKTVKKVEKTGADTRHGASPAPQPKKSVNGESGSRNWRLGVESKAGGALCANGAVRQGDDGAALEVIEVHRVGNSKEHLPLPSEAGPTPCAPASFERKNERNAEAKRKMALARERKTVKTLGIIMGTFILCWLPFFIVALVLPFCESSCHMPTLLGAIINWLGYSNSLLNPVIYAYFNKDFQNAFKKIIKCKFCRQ

[6] = target: 5-hydroxytryptamine receptor 2A (Homo sapiens, UniProt P28223); assay: Displacement of [3H]Ketanserin from 5-HT2A receptor (unknown origin) by radioligand binding assay
[7] = target: 5-hydroxytryptamine receptor 2B (Homo sapiens, UniProt P41595); assay: Displacement of [3H]LSD from human 5-HT2B receptor expressed in HEK cells by radioligand binding assay; assay type: cell-based; conditions: read-out: Ki
D(1B) dopamine receptor = D(1B) dopamine receptor (Homo sapiens, UniProt P21918); assay: Displacement of [3H]SCH23390 from human dopamine D5 receptor expressed in HEK293T cells by radioligand binding assay relative to control; assay type: cell-based; design: concentration or dose not given beside the values; conditions: concentration not given here
D(2) dopamine receptor = D(2) dopamine receptor (Homo sapiens, UniProt P14416); assay: Displacement of [3H]N-methylspiperone from human dopamine D2 receptor expressed in stable fibroblast cells by radioligand binding assay relative to control; assay type: cell-based; design: concentration or dose not given beside the values; conditions: concentration not given here
D(3) dopamine receptor [8] = target: T3, D(3) dopamine receptor (Homo sapiens, UniProt P35462); assay: Displacement of [3H]N-methylspiperone from human dopamine D3 receptor expressed in HEK293T cells by radioligand binding assay relative to control; assay type: cell-based; design: concentration or dose not given beside the values; conditions: concentration not given here
D(1A) dopamine receptor = D(1A) dopamine receptor (Homo sapiens, UniProt P21728); assay: Displacement of [3H]SCH23390 from human dopamine D1 receptor expressed in HEK293T cells by radioligand binding assay relative to control; assay type: cell-based; design: concentration or dose not given beside the values; conditions: concentration not given here
[9] = target: T4, 5-hydroxytryptamine receptor 2C (Homo sapiens) (UniProt P28335); assay: Displacement of [3H]Mesulergine from human 5-HT2C receptor expressed in HEK293FlpIN cells by radioligand binding assay relative to control; assay type: cell-based; design: concentration or dose not given beside the values; conditions: concentration not given here
T4 sequence (whole entry): T1 sequence (P28335 whole entry)

[10] = target: 5-hydroxytryptamine receptor 5A (Homo sapiens, UniProt P47898); assay: Displacement of [3H]LSD from human 5-HT5A receptor expressed in Flp-In CHO cells by radioligand binding assay relative to control; assay type: cell-based; design: concentration or dose not given beside the values; conditions: concentration not given here
[11] = target: 5-hydroxytryptamine receptor 6 (Homo sapiens, UniProt P50406); assay: Displacement of [3H]LSD from human 5-HT6 receptor expressed in HEK cells by radioligand binding assay relative to control; assay type: cell-based; design: concentration or dose not given beside the values; conditions: concentration not given here
[12] = target: 5-hydroxytryptamine receptor 1D (Homo sapiens, UniProt P28221); assay: Displacement of [3H]5-CT from human 5-HT1D receptor expressed in HEK293T cells by radioligand binding assay relative to control; assay type: cell-based; design: concentration or dose not given beside the values; conditions: concentration not given here
[13] = target: T5, Sodium-dependent noradrenaline transporter (Homo sapiens, UniProt P23975); assay: Displacement of [3H]Nisoxetine from human NET expressed in HEK cells by radioligand binding assay; assay type: cell-based
[14] = target: T6, Sodium-dependent dopamine transporter (Homo sapiens, UniProt Q01959); assay: Displacement of [3H]WIN35428 from human DAT expressed in HEK cells by radioligand binding assay; assay type: cell-based
Mu-type opioid receptor = Mu-type opioid receptor (Homo sapiens, UniProt P35372); assay: Displacement of [3H]DAMGO from human MOR expressed in HEK cells by radioligand binding assay; assay type: cell-based
[15] = target: Kappa-type opioid receptor (Homo sapiens, UniProt P41145); assay: Displacement of [3H]U69593 from KOR (unknown origin) expressed in HEK cells by radioligand binding assay; assay type: cell-based
D(3) dopamine receptor [16] = target: T3, D(3) dopamine receptor; assay: Displacement of [3H]N-methylspiperone from human dopamine D3 receptor expressed in HEK293T cells by radioligand binding assay; assay type: cell-based
[17] = target: Delta-type opioid receptor (Homo sapiens, UniProt P41143); assay: Displacement of [3H]DADLE from human DOR expressed in HEK cells by radioligand binding assay relative to control; assay type: cell-based; design: concentration or dose not given beside the values; conditions: concentration not given here
Histamine H2 receptor = Histamine H2 receptor (Homo sapiens, UniProt P25021); assay: Displacement of [3H]Cimetidine from human H2 receptor expressed in HEK cells by radioligand binding assay relative to control; assay type: cell-based; design: concentration or dose not given beside the values; conditions: concentration not given here
[18] = target: T5, Sodium-dependent noradrenaline transporter; assay: Displacement of [3H]Nisoxetine from human NET expressed in HEK cells by radioligand binding assay relative to control; assay type: cell-based
[19] = target: Sodium-dependent serotonin transporter (Homo sapiens, UniProt P31645); assay: Displacement of [3H]Citalopram from human SERT expressed in HEK cells by radioligand binding assay relative to control; assay type: cell-based
[20] = target: T6, Sodium-dependent dopamine transporter; assay: Displacement of [3H]WIN35428 from human DAT expressed in HEK cells by radioligand binding assay relative to control; assay type: cell-based

T5 sequence (P23975 whole entry): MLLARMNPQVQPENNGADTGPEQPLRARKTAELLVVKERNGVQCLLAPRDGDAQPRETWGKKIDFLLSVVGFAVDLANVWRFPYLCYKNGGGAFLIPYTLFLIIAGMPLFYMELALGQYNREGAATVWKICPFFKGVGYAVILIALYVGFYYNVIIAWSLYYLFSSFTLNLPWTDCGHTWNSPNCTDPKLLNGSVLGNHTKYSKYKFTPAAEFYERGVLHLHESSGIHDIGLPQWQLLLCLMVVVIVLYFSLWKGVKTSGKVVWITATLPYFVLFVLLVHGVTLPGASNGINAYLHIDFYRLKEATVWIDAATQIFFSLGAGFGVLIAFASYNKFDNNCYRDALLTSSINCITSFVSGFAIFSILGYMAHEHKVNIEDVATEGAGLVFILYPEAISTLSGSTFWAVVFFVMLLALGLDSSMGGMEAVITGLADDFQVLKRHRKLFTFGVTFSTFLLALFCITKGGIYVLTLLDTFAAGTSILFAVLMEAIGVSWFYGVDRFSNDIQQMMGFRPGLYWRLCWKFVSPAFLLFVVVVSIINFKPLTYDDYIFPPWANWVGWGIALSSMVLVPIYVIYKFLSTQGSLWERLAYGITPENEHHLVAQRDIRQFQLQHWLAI
T3 sequence (P35462 whole entry): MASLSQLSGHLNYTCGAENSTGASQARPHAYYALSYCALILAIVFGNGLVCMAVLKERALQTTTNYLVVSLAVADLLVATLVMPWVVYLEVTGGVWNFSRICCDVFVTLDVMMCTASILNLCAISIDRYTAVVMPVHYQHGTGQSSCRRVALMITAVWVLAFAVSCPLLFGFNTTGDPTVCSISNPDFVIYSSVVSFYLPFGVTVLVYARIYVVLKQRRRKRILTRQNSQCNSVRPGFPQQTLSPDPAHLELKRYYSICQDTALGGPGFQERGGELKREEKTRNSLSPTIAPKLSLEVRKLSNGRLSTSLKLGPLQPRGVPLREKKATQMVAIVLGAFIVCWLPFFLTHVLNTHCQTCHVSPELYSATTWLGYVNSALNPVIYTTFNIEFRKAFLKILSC
T6 sequence (Q01959 whole entry): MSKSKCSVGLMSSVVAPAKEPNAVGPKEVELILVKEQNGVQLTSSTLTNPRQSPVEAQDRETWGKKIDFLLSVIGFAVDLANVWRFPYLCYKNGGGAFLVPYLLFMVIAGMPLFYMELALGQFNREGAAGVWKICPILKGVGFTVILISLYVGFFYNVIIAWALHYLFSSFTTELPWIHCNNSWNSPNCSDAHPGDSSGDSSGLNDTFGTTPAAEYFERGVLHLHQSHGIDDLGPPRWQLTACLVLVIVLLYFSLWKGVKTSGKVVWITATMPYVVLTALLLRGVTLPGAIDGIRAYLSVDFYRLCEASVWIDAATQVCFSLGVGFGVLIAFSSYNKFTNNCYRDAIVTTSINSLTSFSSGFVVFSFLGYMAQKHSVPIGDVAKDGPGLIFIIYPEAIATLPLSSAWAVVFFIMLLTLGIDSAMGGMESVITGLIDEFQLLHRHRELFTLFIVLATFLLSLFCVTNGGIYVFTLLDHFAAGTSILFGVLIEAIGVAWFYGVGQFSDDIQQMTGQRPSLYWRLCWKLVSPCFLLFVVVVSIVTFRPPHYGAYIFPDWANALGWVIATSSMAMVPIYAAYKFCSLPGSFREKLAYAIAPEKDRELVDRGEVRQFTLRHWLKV
Chain of Sodium-dependent serotonin transporter (P31645 whole entry): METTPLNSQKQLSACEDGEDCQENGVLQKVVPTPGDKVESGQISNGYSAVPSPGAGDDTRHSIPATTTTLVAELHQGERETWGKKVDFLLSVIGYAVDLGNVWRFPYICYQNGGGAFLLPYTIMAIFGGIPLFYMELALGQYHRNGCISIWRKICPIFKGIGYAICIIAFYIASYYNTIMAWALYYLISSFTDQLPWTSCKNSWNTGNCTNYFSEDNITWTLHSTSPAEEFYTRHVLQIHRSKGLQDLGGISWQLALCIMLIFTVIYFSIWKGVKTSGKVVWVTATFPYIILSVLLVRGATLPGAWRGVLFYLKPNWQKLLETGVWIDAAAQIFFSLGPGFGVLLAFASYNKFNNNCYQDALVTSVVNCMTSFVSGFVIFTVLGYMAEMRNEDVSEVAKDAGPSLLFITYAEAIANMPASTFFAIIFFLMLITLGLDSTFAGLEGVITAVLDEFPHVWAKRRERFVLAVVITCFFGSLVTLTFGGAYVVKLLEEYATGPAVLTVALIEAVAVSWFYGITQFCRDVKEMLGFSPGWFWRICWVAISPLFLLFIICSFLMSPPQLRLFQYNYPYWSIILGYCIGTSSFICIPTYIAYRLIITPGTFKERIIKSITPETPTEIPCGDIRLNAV
Chain of D(1A) dopamine receptor (P21728 whole entry): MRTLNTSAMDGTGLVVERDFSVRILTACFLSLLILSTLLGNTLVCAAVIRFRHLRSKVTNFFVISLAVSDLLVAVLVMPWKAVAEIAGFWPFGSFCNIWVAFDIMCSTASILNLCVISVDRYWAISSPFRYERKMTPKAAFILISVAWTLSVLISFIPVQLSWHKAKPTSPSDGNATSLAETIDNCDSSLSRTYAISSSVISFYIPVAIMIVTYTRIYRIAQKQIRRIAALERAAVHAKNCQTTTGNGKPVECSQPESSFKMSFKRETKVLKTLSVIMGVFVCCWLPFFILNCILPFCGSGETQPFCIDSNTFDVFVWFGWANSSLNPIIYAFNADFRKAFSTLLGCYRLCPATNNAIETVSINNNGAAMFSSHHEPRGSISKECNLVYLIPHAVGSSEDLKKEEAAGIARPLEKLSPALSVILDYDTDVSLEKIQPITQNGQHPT
Chain of 5-hydroxytryptamine receptor 1D (P28221 whole entry): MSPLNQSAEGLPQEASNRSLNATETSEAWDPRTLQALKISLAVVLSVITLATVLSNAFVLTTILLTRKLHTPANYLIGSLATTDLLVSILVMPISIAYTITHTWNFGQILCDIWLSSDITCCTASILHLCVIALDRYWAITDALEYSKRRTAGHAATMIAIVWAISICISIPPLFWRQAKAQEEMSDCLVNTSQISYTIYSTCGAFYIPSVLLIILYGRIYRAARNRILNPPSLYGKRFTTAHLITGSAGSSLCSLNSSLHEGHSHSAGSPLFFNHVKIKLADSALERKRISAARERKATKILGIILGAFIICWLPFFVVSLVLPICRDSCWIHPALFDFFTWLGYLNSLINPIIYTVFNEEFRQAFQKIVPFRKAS
Chain of D(2) dopamine receptor (P14416 whole entry): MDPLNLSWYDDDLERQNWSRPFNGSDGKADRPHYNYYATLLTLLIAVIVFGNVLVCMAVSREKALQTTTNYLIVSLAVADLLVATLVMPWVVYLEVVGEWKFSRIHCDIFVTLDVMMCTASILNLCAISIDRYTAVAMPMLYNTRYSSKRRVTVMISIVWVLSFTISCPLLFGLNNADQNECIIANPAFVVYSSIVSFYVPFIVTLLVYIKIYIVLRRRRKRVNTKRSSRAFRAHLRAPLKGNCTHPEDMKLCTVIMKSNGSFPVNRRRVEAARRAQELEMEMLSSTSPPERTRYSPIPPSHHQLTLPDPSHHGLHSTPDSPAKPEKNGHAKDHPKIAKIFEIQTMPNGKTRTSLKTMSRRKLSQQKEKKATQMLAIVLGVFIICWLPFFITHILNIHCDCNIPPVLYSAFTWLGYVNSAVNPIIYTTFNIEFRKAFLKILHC
Chain of 5-hydroxytryptamine receptor 6 (P50406 whole entry): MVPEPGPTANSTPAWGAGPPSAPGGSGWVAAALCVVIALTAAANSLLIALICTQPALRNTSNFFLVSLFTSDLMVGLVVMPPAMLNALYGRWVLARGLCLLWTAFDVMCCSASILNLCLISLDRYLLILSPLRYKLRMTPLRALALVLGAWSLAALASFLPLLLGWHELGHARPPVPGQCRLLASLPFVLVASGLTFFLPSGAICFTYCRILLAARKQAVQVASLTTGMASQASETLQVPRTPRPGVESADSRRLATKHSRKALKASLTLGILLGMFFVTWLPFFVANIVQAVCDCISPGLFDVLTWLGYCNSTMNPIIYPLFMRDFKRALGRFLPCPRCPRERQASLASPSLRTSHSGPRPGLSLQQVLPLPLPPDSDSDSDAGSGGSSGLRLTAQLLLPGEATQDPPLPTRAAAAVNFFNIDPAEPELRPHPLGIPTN
Chain of Mu-type opioid receptor (P35372 whole entry): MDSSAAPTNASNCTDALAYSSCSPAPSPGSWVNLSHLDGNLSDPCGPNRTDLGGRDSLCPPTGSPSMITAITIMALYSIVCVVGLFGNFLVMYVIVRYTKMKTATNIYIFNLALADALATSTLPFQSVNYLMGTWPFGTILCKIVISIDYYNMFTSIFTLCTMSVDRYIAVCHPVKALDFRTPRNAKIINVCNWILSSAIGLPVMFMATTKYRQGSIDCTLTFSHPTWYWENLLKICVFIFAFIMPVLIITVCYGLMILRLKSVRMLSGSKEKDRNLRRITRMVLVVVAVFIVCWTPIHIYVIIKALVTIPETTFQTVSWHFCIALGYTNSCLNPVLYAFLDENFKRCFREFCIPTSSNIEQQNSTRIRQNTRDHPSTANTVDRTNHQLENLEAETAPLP
Chain of D(1B) dopamine receptor (P21918 whole entry): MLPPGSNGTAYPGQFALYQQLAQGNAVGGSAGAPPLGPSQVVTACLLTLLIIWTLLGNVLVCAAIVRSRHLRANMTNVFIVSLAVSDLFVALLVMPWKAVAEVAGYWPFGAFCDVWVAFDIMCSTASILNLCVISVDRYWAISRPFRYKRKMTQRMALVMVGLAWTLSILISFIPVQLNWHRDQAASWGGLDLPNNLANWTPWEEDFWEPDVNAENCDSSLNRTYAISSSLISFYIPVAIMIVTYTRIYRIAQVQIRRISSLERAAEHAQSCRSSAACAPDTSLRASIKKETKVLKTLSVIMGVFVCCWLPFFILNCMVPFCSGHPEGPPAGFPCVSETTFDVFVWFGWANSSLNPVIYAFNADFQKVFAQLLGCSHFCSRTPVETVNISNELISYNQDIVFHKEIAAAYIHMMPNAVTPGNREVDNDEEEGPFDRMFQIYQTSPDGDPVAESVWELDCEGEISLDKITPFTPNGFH

Work on `OC1(c2ccc(Cl)c(C(F)(F)F)c2)CCN(CCCCC(c2ccc(F)cc2)c2ccc(F)cc2)CC1` yielded a Ki [1] of 1710 nM, an IC50 (MDA-MB-231) of 5300 nM and an IC50 [2] of 4200 nM. The IC50 (NIH3T3 [3]) was 6500 nM, the IC50 (NIH3T3 [4]) was 4100 nM and the Ki [5] was 1390 nM. For the same compound, the Ki [6] was 1000 nM, the Ki [7] was 423 nM and the inhibition (D(1B) dopamine receptor) was 88.2%. For the same compound, the inhibition (D(2) dopamine receptor) was 99.2%, the inhibition (D(3) dopamine receptor [8]) was 95.7% and the inhibition (D(1A) dopamine receptor) was 92.6%. For the same compound, the inhibition [9] was 89%, the inhibition [10] was 75.8% and the inhibition [11] was 80%. It also gave an inhibition [12] of 79.3%, a Ki [13] of 77 nM and a Ki [14] of 529 nM. The Ki (Mu-type opioid receptor) was 356 nM, the Ki [15] was 2670 nM and the Ki (D(3) dopamine receptor [16]) was 209 nM. For the same compound, the inhibition [17] was 84.5%, the inhibition (Histamine H2 receptor) was 94% and the “inhibition (INH)” value [18] was 98.3%. The “inhibition (INH)” value [19] was 92.5% and the “inhibition (INH)” value [20] was 91.6%.

In the case of `OC1(c2ccc(Cl)c(C(F)(F)F)c2)CCN(CCCN(c2ccc(F)cc2)c2ccc(F)cc2)CC1`, the Ki [1] is reported as 402 nM, the IC50 (MDA-MB-231) is reported as 6700 nM and the IC50 [2] is reported as 4100 nM. It also gave an IC50 (NIH3T3 [3]) of 6800 nM, an IC50 (NIH3T3 [4]) of 4000 nM and a Ki [5] of 1260 nM. The Ki [6] was 164 nM, the Ki [7] was 177 nM and the inhibition (D(1B) dopamine receptor) was 100%. It also gave an inhibition (D(2) dopamine receptor) of 66.4%, an inhibition (D(3) dopamine receptor [8]) of 94.4% and an inhibition (D(1A) dopamine receptor) of 96.8%. The inhibition [9] was 86.7%, the inhibition [10] was 67.7% and the inhibition [11] was 86.4%. It also gave an inhibition [12] of 80.7%, a Ki [13] of 902 nM and a Ki [14] of 1190 nM. It also gave a Ki (Mu-type opioid receptor) of 902 nM, a Ki [15] of 667 nM and a Ki (D(3) dopamine receptor [16]) of 474 nM. The inhibition [17] was 65.9%, the inhibition (Histamine H2 receptor) was 98.3% and the “inhibition (INH)” value [18] was 97.4%. The “inhibition (INH)” value [19] was 82.5% and the “inhibition (INH)” value [20] was 83.4%.
